Assay [1] has as its system Primary cortical neuron. Put plainly: Induction of microtubule stabilization in mouse Primary cortical neuron cells assessed as prevention of okadaic acid induced microtubule collapse by measuring cellular acetylated alpha-tubulin level at 10 uM incubated for 8 hrs by ELISA. It counts as cell-based. In outline:
(§1)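 Embryonic dissociated cortical neurons (mouse or rat) plated 3 × 10^5/well on poly-D-lysine, grown 10 days, then treated 8 h with 15 nM okadaic acid plus compound or vehicle (0.25% DMSO). Homogenate AcTub measured by ELISA; one-way ANOVA versus vehicle without okadaic acid.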
In general terms: An ELISA detects its analyte on a solid surface through an enzyme-linked reagent.

Assay [2] relates to Primary cortical neuron. The assay can be described thus: Induction of microtubule stabilization in rat Primary cortical neuron cells assessed as prevention of okadaic acid induced microtubule collapse by measuring cellular acetylated alpha-tubulin level at 1 uM incubated for 8 hrs by ELISA. Type of assay: cell-based. The procedure, abridged:
as §1

Assay [3] concerns Mus musculus. Put plainly: Binding affinity to microtubule in CD-1 mouse brain assessed as increase in de-tyrosinated alpha-tubulin level at 1 mg/kg, ip qd for 2 days […]. Type of assay: organism-based. Conditions: time 2.0 day. In outline:
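CD-1 mice (n = 4 per group) got two i.p. doses 1 mg/kg, about 24 h apart, from DMSO stock diluted into 30% Kolliphor EL in PBS pH 7.4; vehicle controls. Cortex and hippocampus taken 4 h after second dose, homogenized in RIPA with protease inhibitors, PMSF, 3 μM trichostatin A; equal protein western blot for Glu-tubulin, α-tubulin, GAPDH; infrared imaging; GluTub/α-Tub ratio versus vehicle.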

Assay [4] has as its target T1, Tubulin (Homo sapiens) (UniProt P68371+Q9H4B7+P0DPH7+P68366+Q13509+Q71U36+P04350+Q3ZCM7+P07437+P68363+Q9BQE3+Q6PEY2+Q13885+Q9BVA1+Q9BUF5). Put plainly: Induction of microtubule stabilization in human HEK293-A cells assessed as fold change in cellular acetylated alpha-tubulin level at 10 uM incubated for 4 hrs by ELISA relative to cevipabulin. Type of assay: cell-based. The procedure, abridged: (§2)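 QBI293 cells (2 × 10^5/well) treated 4 h with compound or DMSO vehicle; AcTub in whole-cell extracts measured by ELISA with BCA protein normalization. Fold-change in AcTub relative to DMSO then expressed against change produced by positive-control reference compound at 100 nM run alongside, to correct day-to-day responsiveness.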

For assay [5], the target named is T1, Tubulin (Homo sapiens). The assay can be described thus: Induction of microtubule stabilization in human HEK293-A cells assessed as fold change as increase in cellular acetylated alpha-tubulin level at 1 uM incubated for 4 hrs by ELISA relative to control. It counts as cell-based. The procedure, abridged: (§3)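 QBI293 cells (2 × 10^5/well) plated overnight, then fresh medium with compound (from 4–20 mM DMSO stocks) or vehicle (0.25–0.3% DMSO) for 4 h. Whole-cell extracts normalized by BCA protein; AcTub and total α-tubulin quantified by ELISA, as fold-change versus DMSO cells; one-way ANOVA.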

Assay [6] addresses T1, Tubulin (Homo sapiens). The assay can be described thus: Induction of microtubule stabilization in human HEK293-A cells assessed as fold change in total alpha-tubulin level reduction at 1 uM incubated for 4 hrs by ELISA relative to control. It counts as cell-based. In outline: as §3
Assay [7] addresses T1, Tubulin (Homo sapiens). Put plainly: Induction of microtubule stabilization in human HEK293-A cells assessed as fold change in cellular acetylated alpha-tubulin level at 1 uM incubated for 4 hrs by ELISA relative to cevipabulin. It counts as cell-based. The procedure, abridged: as §2
The target in assay [8] is T1, Tubulin (Homo sapiens). The assay can be described thus: Induction of microtubule stabilization in human HEK293-A cells assessed as fold change as increase in cellular acetylated alpha-tubulin level at 10 uM incubated for 4 hrs by ELISA relative to control. Type of assay: cell-based. In outline: as §3
Assay [9] has as its target T1, Tubulin (Homo sapiens). The assay can be described thus: Induction of microtubule stabilization in human HEK293-A cells assessed as fold change in total alpha-tubulin level reduction at 10 uM incubated for 4 hrs by ELISA relative to control. Type of assay: cell-based. In outline:
as §3

Activity calls are given as the source filed them. No cut-off for these calls is given here.

With `CC(C)[C@@H](C)Nc1c(-c2c(F)cc(F)cc2F)c(Cl)nc2ncnn12`, the result in assay [1] and in [2] was Active.
Turning to `C[C@@H](Nc1c(-c2c(F)cc(OCCCN(C)C)cc2F)c(Cl)nc2ncnn12)C(C)(C)C`, the result in assay [1] was Active.
Consider `C[C@@H](Nc1c(-c2c(F)cc(C#N)cc2F)c(Cl)nc2ncnn12)C(C)(C)C`, for which the result in [3] was Active.
For the compound `C[C@@H](Nc1c(-c2c(F)cc(C#CCCO)cc2F)c(Cl)nc2ncnn12)C(C)(C)C`, the outcome in [3] and in assay [1] was Active.
As to `C[C@@H](Nc1c(-c2c(F)cc(F)cc2F)c(Cl)nc2ncnn12)C1(C)N=N1`, the fold change (FC) in assay [4] was determined as 0.33.
For `C[C@@H](Nc1c(-c2c(F)cc(C#CCCN(C)C)cc2F)c(Cl)nc2ncnn12)C(C)(C)C`, the result in assay [3] and in assay [1] was Active.
In the case of `C[C@@H](Nc1c(-c2c(F)cc(C#CCCCO)cc2F)c(Cl)nc2ncnn12)C(C)(C)C`, in [1], the result was Active.
Still for that read-out and setting: with `C[C@@H](Nc1c(-c2c(F)cc(OCCCO)cc2F)c(Cl)nc2ncnn12)C(C)(C)C` the entry was “inactive”; with `CC(C)[C@@H](C)Nc1c(-c2c(F)cc(C#CCCCO)cc2F)c(Cl)nc2ncnn12`, “Active”.
On to `CO[C@H]1C[C@H]2CC[C@@H](C1)N2c1c(-c2ccc(F)cc2F)c(Cl)nc2ncnn12`, for which the fold change (FC) in assay [5] came to 3.65; in assay [6], 1.12; in [7], 0.54; in assay [8], 7.43; in [9], 1.38; in assay [4] it was 1.11.
In the case of `CC(C)[C@@H](C)Nc1c(-c2c(F)cc(C#CCCO)cc2F)c(Cl)nc2ncnn12`, the outcome in [1] was Active.
Consider `CC(C)[C@H](Nc1c(-c2c(F)cc(F)cc2F)c(Cl)nc2ncnn12)C(F)(F)F`, for which the result in assay [2] was inactive.
The same measure, in the same setting: with `CC(C)[C@@H](Nc1c(-c2c(F)cc(F)cc2F)c(Cl)nc2ncnn12)C(F)(F)F` the entry was “inactive”.
As to `C[C@@H](Nc1c(-c2c(F)cc(F)cc2F)c(Cl)nc2ncnn12)C1CC1`, the fold change (FC) in assay [6] stood at 1.11.

The values are drawn from ChEMBL document CHEMBL5316271, “Microtubule-Stabilizing 1,2,4-Triazolo[1,5-a]pyrimidines as Candidate Therapeutics for Neurodegenerative Disease: Matched Molecular Pair Analyses and Computational Studies Reveal New Structure-Activity Insights” (J Med Chem, 2023).
